Assay results gathered from unrelated publications.
Protocols differ between the studies behind these lines.
BCHE: Cholinesterase (BCHE, Equus caballus, UniProt P81908)
SLC6A4: Sodium-dependent serotonin transporter (SLC6A4, Homo sapiens, UniProt P31645)

| Compound | target | test | setting | IC50 [µM] |
| --- | --- | --- | --- | --- |
| O=C(CNC(=S)NN=Cc1ccc([N+](=O)[O-])cc1)c1ccc(Cl)cc1 | BCHE | enzyme activity, inhibitor, Ellman |  | 425 |
| O=P(O)(O)Oc1ccccc1OP(=O)(O)O | Signal transducer and activator of transcription 5A, SH2 (Homo sapiens, UniProt P42229) | ligand displacement, FP |  | 69 |
| CC=C1[C@H]2C=C(C)C[C@]1(N)c1cc(N)c(=O)[nH]c1C2 | BCHE | enzyme activity, inhibitor, Ellman |  | 525 |
| O=C(CNC(=S)NN=Cc1ccc([N+](=O)[O-])cc1)c1ccc([N+](=O)[O-])cc1 | BCHE | enzyme activity, inhibitor, Ellman |  | 326 |
| CC=C1[C@H]2C=C(C)C[C@]1(N)c1cc(OCCCC)c(=O)[nH]c1C2 | BCHE | enzyme activity, inhibitor, Ellman |  | 16.9 |
| CCn1cnc2c(Nc3cccc(Cl)c3)nc(N[C@@H]3CCCC[C@@H]3N)nc21 | Ribosomal protein S6 kinase alpha-3, N-terminal kinase domain (RPS6KA3, Homo sapiens, UniProt P51812) | enzyme activity, inhibitor, FP |  | 1 |
| NC(=O)NO | Urease (Canavalia ensiformis, UniProt P07374) | enzyme activity, inhibitor |  | 7.42 |
| CC=C1[C@H]2C=C(C)C[C@]1(N)c1cc(OCCC)c(=O)[nH]c1C2 | BCHE | enzyme activity, inhibitor, Ellman |  | 87.3 |
| CN1C[C@H](C(=O)N[C@]2(C)O[C@@]3(O)[C@@H]4CCCN4C(=O)[C@H](Cc4ccccc4)N3C2=O)C[C@@H]2c3cccc4[nH]cc(c34)C[C@H]21 | D(1A) dopamine receptor (DRD1, Homo sapiens, UniProt P21728) | ligand displacement, radioligand |  | 4.81 |
| NC(=O)N1C[C@@H](CCN2CC=C(c3c[nH]c4cc(Cl)ccc34)CC2)c2ccccc21 | SLC6A4 | ligand displacement, radioligand | cell membranes | 0.169 |
| C#CCNc1nc(NCCCCC2CCN(Cc3ccccc3)CC2)c(C#N)c(-c2ccccc2)c1C#N | BCHE | enzyme activity, inhibitor, Ellman |  | 0.61 |
| CC(=O)N1C[C@H](CCN2CC=C(c3c[nH]c4cc(Cl)ccc34)CC2)c2ccccc21 | SLC6A4 | ligand displacement, radioligand | cell membranes | 0.0818 |
| CC=C1[C@H]2C=C(C)C[C@]1(N(C)C)c1ccc(=O)n(C)c1C2 | BCHE | enzyme activity, inhibitor, Ellman |  | 259 |
